The list is not random: actives were taken first. Their share in the collection is about 1.8%.
MsrA inh – bovine MsrA enzyme inhibitors, primary screen, biochemical, absorbance, HTS | AID 651718, 2012 | inhibition, % at 15.5 µM | purified bovine MsrA, absorbance read-out | 360,000 tested, 0.75% active;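 also: 0% = vehicle wells with enzyme and 100% = reference inhibitor wells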
bovine MsrA act – bovine MsrA enzyme activators, primary screen, biochemical, absorbance, HTS | 360,000 tested, 0.3% active | activation, % at 10.6 µM | AID 602163, 2012 | purified bovine MsrA, absorbance read-out | Methionine sulfoxide reductase A (Bos taurus); in the data active = activation above about 7.5%;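 also: 0% = vehicle and 100% = reference activator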
MIN6 prolif – inducers of MIN6 beta-cell proliferation, primary screen, ATP luminescence, uHTS. proliferation, % at 10 µM. 330,000 tested, 0.29% active. MIN6 cells proliferation, ATPlite luminescence, 48 h; cells starved in 0.2% serum; 100% = growth in 10% serum;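 active = compounds whose signal lies at least 3.5 SD above the mean of all wells on their plate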;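 also: 0% = DMSO-treated cells in low-serum medium and 100% = 10% serum control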
DAGLB inh – DAGLB lipase inhibitors, primary screen, biochemical, fluorescence, HTS. 340,000 tested, 0.059% active. inhibition, % at 5.17 µM. HEK293T DAGLB membrane lysate, EnzChek fluorogenic substrate. Diacylglycerol lipase-beta (Homo sapiens), Q8NCG7; in the data active = inhibition above about 34%;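 also: 0% = enzyme with vehicle and 100% = wells lacking enzyme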
Target sequence (Q8NCG7 whole entry, looked up): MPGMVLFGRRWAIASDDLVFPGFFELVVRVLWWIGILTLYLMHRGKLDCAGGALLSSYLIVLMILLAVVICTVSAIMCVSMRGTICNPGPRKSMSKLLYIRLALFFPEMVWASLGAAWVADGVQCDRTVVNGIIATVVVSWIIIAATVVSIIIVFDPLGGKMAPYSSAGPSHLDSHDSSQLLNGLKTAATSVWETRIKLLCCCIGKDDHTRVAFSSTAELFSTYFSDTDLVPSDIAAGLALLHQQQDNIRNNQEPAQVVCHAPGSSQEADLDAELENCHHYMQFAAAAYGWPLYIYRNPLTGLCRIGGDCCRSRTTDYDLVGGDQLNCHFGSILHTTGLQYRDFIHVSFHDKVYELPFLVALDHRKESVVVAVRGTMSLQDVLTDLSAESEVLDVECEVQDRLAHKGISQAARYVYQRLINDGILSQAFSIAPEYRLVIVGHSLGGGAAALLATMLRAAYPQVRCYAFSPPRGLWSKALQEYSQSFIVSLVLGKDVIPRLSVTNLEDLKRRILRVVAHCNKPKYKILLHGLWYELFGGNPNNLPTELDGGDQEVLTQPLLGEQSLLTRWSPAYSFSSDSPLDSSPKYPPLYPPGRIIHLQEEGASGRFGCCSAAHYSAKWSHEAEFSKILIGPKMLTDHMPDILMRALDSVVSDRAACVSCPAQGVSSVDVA
SKN-1 inh – suppressors of acrylamide-induced Pgst-4::GFP reporter in worms, primary screen, SKN-1 inhibitor project, whole organism, uHTS, GFP/RFP fluorescence ratio, strain VP596; 360,000 tested, 0.49% active; inhibition, % at 21.8 µM; C. elegans VP596 Pgst-4::GFP/RFP ratio, 24 h;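 active = interference check ratio from 0.5 to 1.5 plus GFP to RFP signal ratio inhibition reaching or exceeding a fixed threshold, cut at about 30% in these data, passing the limit was not always enough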
MT1-MMP act inh – blockers of MT1-MMP proenzyme processing, primary screen, HT1080 RFP-PRO-GFP cells, GFP/RFP fluorescence; GFP/RFP ratio fluorescence, overnight; percent of plate control window, DMSO zero; GFP/RFP ratio change, % at 20 µM; 360,000 tested, 0.061% active; AID 651647, 2012;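 active = GFP/RFP ratio change of at least 30% with cell ATP level not reduced by more than half and red fluorescence within 50% of control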
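system = RFP-PRO-GFP reporter HT1080 cells | dosing = 20 µM single dose, 1% DMSO | timing = overnight cell settling, then overnight compound exposure, 37 °C, 5% CO2 | read-out basis = GFP/RFP fluorescence ratio | controls = DMSO and RFP-L50D-GFP cell wells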
MsrA conf – bovine MsrA inhibitors, retest, confirmation, biochemical, absorbance, HTS. shares compounds with MsrA inh. purified bovine MsrA, absorbance read-out. inhibition, % at 15.5 µM. 2,300 tested, 41% active. AID 651822, 2012;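 also: coupled to thioredoxin reductase with NADPH and selenocystamine and DMSO as substrate; 0% = vehicle only and 100% = full effect of reference inhibitor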
Active calls of the source: *; nt = not tested or not shown; ! = not active in a repeat. Rule as the data show it, unless noted: active = inhibition above about 4.5%; inactive = the rest.

SMILES	MsrA inh	bovine MsrA act	MIN6 prolif	DAGLB inh	SKN-1 inh	MT1-MMP act inh	MsrA conf
Cc1nn2c(=O)cc(CSc3ccccc3NC(=O)c3ccccc3F)nc2s1	4.7*	-5	1	2	-9	3	3
COc1c(F)cccc1C1=CC(=O)C[C@H](c2ccc3c(c2)OCO3)C1	7.1*	-1	-6	-9	-2	7	3
O=C(O)c1cccc(Cn2c(Cl)c(/C=N/NC(=O)c3ccc(O)cc3)sc2=O)c1	8.5*	-7	6	0	-10	0	5.5*
COc1ccccc1N/C=C/C(=C(C#N)C#N)N(C)C	5.5*	-4	2	1	-7	1	3
COc1cc(/C=C/c2ccc3cccc(O)c3n2)cc(OC)c1OC	1	-1	-5	-2	-6	22	nt
Cc1cnc(NC(=O)CCNC(=O)c2ccc([N+](=O)[O-])cc2)s1	1	-4	2	1	-9	-7	nt
OC1(C#Cc2c(-c3ccsc3)sc3ccccc23)CCCCC1	0	nt	nt	nt	nt	nt	nt
Cc1cc(C)nc(N/N=C/c2sccc2C)n1	5.3*	-7	-5	-1	-3	1	4
Cc1nn(C)cc1S(=O)(=O)N1CCN(c2cccc(Cl)c2)CC1	1	-1	1	1	7	3	nt
C=CCN=C1NC(c2cccc(F)c2)C(C(=O)OC)=C(C)N1Cc1cccc(C(F)(F)F)c1 (stereo not drawn)	-1	nt	nt	nt	nt	nt	nt
Cc1cccc(C)c1NC(=O)/C(C#N)=C/c1cccs1	6.9*	-9	0	-1	-8	5	4
O=C(O)c1ccc(N/N=C/c2cccc(F)c2)cc1	6.8*	-2	0	0	5	0	6.7*
Cc1ccc(-c2csc(Nc3ccccn3)n2)cc1	0	-2	-3	-3	26	-2	nt
NC(=O)c1nsc(C(=O)N(c2cccc(F)c2)C(C(=O)NCC2CCCO2)c2c[nH]c3ccccc23)c1N (stereo not drawn)	1	-1	2	3	9	-7	nt
CCc1cc2c(=O)c(-c3nc4ccccc4n3C)c(C)oc2c(CN(CC)CC)c1O	5.3*	-2	-1	0	4	5	4
COc1ccc2nc(Nc3nc4cc5c(cc4s3)OCO5)sc2c1	4.8*	-7	-2	2	16	6	3
CCCCOCC1CN(CCCC)S(=O)(=O)c2c(cccc2N2CCCC2)O1 (stereo not drawn)	0	nt	nt	nt	nt	nt	nt
CCn1c(=NC(=O)c2ccco2)sc2cccc(F)c21	4.9*	-3	2	-7	-1	-6	4
Cc1cc(=O)[nH]c(N/N=C/C=C/c2ccccc2)n1	11*	-8	-2	4	-1	-2	4
COc1cc(OC)c(OC)cc1/C=N/NC(=O)c1ccc(=O)n(C)c1	10*	-9	-1	-2	5	-2	9.2*
CC(=O)NC(Cc1ccccc1)C(=O)NC1CCN(C(=O)NCc2ccccc2)CC1 (stereo not drawn)	1	-5	-2	0	-6	-2	nt
Cc1ccc(/C=C/C(=O)Nc2nnc(C)s2)o1	7.6*	-4	-1	5	11	-1	5.3*
COC(=O)[C@]12C[C@H](CC(=O)N3CCCC3)C(=O)N(CCC3=CCCCC3)C1=C[C@H](COCc1ccccc1)O[C@@H]2C	1	nt	nt	nt	nt	nt	nt
CCCn1cc(CCC(=O)Nc2ccc(Oc3cccnc3)cc2)c2ccccc21	-1	nt	nt	nt	nt	nt	nt
CCc1cc(-c2[nH]ncc2-c2ccc(OC)cc2)c(O)cc1O	7.1*	-1	-2	0	-6	-3	3
SMILES	MsrA inh	bovine MsrA act	MIN6 prolif	DAGLB inh	SKN-1 inh	MT1-MMP act inh	MsrA conf
COc1cc2sc(-c3ccc(S(C)(=O)=O)cc3)c(C(=O)NCCCCO)c2cc1OC	5.5*	-4	-3	-1	10	2	2
COC(=O)C1=C(C)N(Cc2ccc(Br)cc2)C(=S)NC1c1ccccc1 (stereo not drawn)	1	nt	nt	nt	nt	nt	nt
O=C(O)[C@H]1CCCC[C@H]1C(=O)NCCc1ccccc1	-1	-4	0	3	-6	-1	nt
CCOc1ccc2nc(N3C(=O)CNC3=S)sc2c1	7.3*	-5	-4	3	1	8	4.6*
CCSc1nc(N2CCOCC2)c2c(c1C#N)CCCC2	13*	-5	-4	-7	33	-11	13*
Cc1ccc(C2=NS(=O)(=O)N(C)C(C(=O)N3CCCCC3)=C2)cc1	5.0*	-3	4	-3	-2	-4	3
Cc1cc(Nc2cc(C(F)(F)F)cc(C(F)(F)F)c2)cc(=O)n1-c1cc(C(F)(F)F)cc(C(F)(F)F)c1	-1	nt	nt	nt	nt	nt	nt
O=C1NCCN(Cc2c(F)cccc2Cl)C1CC(=O)N1CCCCO1 (stereo not drawn)	0	-15	-1	-3	-11	0	nt
O=Cc1ccc(-c2ccc(C(=O)O)cc2)o1	7.2*	-11	2	2	-6	-2	4
c1ccc2c(c1)nc(N1CCOCC1)c1nnnn12	7.5*	-3	5	1	16	-11	14*
O=C1CC(C(=O)Nc2ccccc2)S/C(=N\N=C\c2ccco2)N1 (stereo not drawn)	5.0*	-6	0	0	6	4	5.4*
Cc1ccc(NC(=O)C2CCN(C(=O)[C@@H]3Cc4ccccc4CN3)CC2)c(C)c1	0	-4	1	-1	22	1	nt
CCOC(=O)c1ccc(N)cc1	-2	1	-4	-1	8	3	nt
CCCCNc1cccc2c1S(=O)(=O)N[C@@H](Cc1ccccc1)CO2	0	nt	nt	nt	nt	nt	nt
COc1ccc(C(=O)NNC(=O)CCn2nnc(-c3ccc(Cl)cc3)n2)cc1OC	-1	-5	-3	1	9	nt	nt
Nc1ccc(-c2nc3ncccc3o2)c(Cl)c1	6.0*	-10	-3	0	4	3	5.2*

High-throughput results (PubChem)
